Screening results: PubChem, several laboratories
Rows were chosen to be rich in hits. Some 2.1% of all compounds tested hit in one or more screens of this group.
CRFBP-R2 agonist: agonists of human CRF-binding protein/CRF-R2 receptor complex | HEK293 CRF-R2/CRF-BP, calcium dye fluorescence (FLIPR); percent of saturating CRF peptide response | activation, % at 13.2 µM | actives 0.46% (n = 350,000) | AID 588473;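 active = activation of at least 50%, plus an integration ratio under a set limit after plate pattern correction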
H9c2 protect: protects H9c2 cardiomyocytes from peroxide injury. H2O2 injury protection, ATPLite, 2 h. protection from H2O2 cell death, % at 20 µM. actives 0.63% (n = 360,000). AID 588492;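 active = compounds giving at least 50% protection of heart cells from peroxide-induced death in the single-dose screen, raw or plate-pattern-corrected value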
iPSC survival up: increases survival of single human iPS cells. survival enhancement, % at 20 µM. AID 602274. hiPSC single-cell survival, ATPlite luminescence; 100% = ROCK inhibitor wells, 0% = DMSO. actives 0.044% (n = 360,000); in the data active = survival enhancement above about 18%;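 also: cells exposed to compounds for 16 hours before the ATP read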
beta cell repl: MIN6 beta-cell proliferation induction; MIN6 cells proliferation, ATPlite luminescence, 48 h; cells starved in 0.2% serum; 100% = growth in 10% serum; proliferation, % at 10 µM; actives 0.29% (n = 330,000);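 active = compounds whose signal lies at least 3.5 SD above the mean of all wells on their plate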
CRFR2-BP antag: CRF-BP/CRF-R2 complex antagonism; HEK293 CRF-R2/CRF-BP, CRF-induced calcium fluorescence; inhibition, % at 11.8 µM; actives 0.59% (n = 350,000); AID 588475;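 active = inhibition of the ligand-induced calcium signal above about 50% at the single tested concentration, limit read from the data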
UCH37 inh: blocks the human deubiquitinase UCH37; Q9Y5K5; purified proteasome/UCH37, Ub-AMC cleavage fluorescence; inhibition, % (test concentration not listed); actives 0.33% (n = 330,000); AID 588478;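 active = mean inhibition over replicate wells above about 20%, limit read from the data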
Target sequence (Q9Y5K5 whole entry, looked up): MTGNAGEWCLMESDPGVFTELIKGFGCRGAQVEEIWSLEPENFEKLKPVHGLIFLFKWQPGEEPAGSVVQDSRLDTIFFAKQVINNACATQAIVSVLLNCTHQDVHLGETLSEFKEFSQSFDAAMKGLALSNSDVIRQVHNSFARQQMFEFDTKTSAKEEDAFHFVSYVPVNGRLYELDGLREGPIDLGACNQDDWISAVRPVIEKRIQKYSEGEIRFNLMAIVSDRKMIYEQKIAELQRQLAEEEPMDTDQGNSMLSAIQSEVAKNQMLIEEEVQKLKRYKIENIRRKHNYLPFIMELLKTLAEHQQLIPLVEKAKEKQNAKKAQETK
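Assay system: Proteasome-bound UCH37. Buffer or medium: pH 7.4 Tris-HCl (50 mM) with ovalbumin, ATP-MgCl2, DTT. Incubation: 30 min preincubation with enzyme, 25 min cleavage at room temperature. Measured by: fluorescence, ex 355 nm, em 460 nm. Read-out basis: percent inhibition. Control set: wells without proteasome as full block, compound-free enzyme plus substrate as uninhibited.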
A number is an active result.

`COC(=O)NN=Cc1cc(N=Nc2ccccc2)ccc1O` gave UCH37 inh inactive.
For O=C(NCCc1cn[nH]c1)C1CCC(=O)N(CCc2cccc(F)c2)C1 (stereo unspecified) the results were CRFBP-R2 agonist inactive, H9c2 protect inactive, iPSC survival up inactive, beta cell repl inactive, CRFR2-BP antag 104 and UCH37 inh inactive.
For C[C@]12CC[C@@H]3c4cc(O)c(O)cc4CC[C@H]3[C@@H]1CC[C@@H]2O the results were CRFBP-R2 agonist inactive, H9c2 protect 108.2, iPSC survival up inactive, beta cell repl inactive, CRFR2-BP antag inactive and UCH37 inh inactive.
Brc1ccc(NN=C(N=Nc2nn[nH]n2)c2ccccc2)cc1 was read as UCH37 inh 22.
For COc1cc(C=C2C(=O)c3ccccc3C2=O)cc(OC)c1OC the results were CRFBP-R2 agonist inactive, H9c2 protect inactive, iPSC survival up inactive, beta cell repl inactive, CRFR2-BP antag 88 and UCH37 inh inactive.
Screening CN(C)CCCNCCCNC(=O)C(=NO)c1ccccc1 returned UCH37 inh inactive.
`COc1ccc2c(Cl)c(C(=O)NN=Cc3ccncc3)sc2c1` gave UCH37 inh inactive.
Screening Cc1cc(C(=O)ON=C(N)c2ccc(C(C)(C)C)cc2)no1 returned UCH37 inh inactive.
Screening Cc1cccc(C(=O)N[C@H](C(=O)Nc2ncc(C)s2)C(C)C)c1 returned CRFBP-R2 agonist inactive, H9c2 protect inactive, iPSC survival up inactive, beta cell repl inactive, CRFR2-BP antag inactive and UCH37 inh inactive.
For CC(=O)c1ccccc1OCC(O)CN1CCN(CCN2C(=O)c3cccc4cccc(c34)C2=O)CC1 (stereo unspecified) the results were CRFBP-R2 agonist inactive, H9c2 protect 58, iPSC survival up inactive, beta cell repl inactive, CRFR2-BP antag inactive and UCH37 inh inactive.
For O=C(C[n+]1cc(-c2ccc(F)cc2)n2c1CCC2)Nc1nc(-c2ccccc2)cs1 the results were CRFBP-R2 agonist inactive, H9c2 protect inactive, iPSC survival up inactive, beta cell repl inactive, CRFR2-BP antag inactive and UCH37 inh inactive.
For Cc1ccc(-c2c(C(=O)NN=Cc3sccc3C)nnn2-c2nonc2N)cc1 the results were UCH37 inh inactive.
`Cn1c(SCc2ccc(F)cc2)nnc1-c1ccccn1` gave CRFBP-R2 agonist inactive, H9c2 protect inactive, iPSC survival up inactive, beta cell repl inactive, CRFR2-BP antag inactive and UCH37 inh inactive.
For CC(=O)[C@]1(O)Cc2c(O)c3c(c(O)c2[C@@H](O[C@H]2C[C@H](N)[C@H](O)[C@H](C)O2)C1)C(=O)c1ccccc1C3=O the results were CRFBP-R2 agonist 212, beta cell repl inactive, CRFR2-BP antag inactive and UCH37 inh inactive.
Screening CCOC(=O)C1=C(C)N=c2sc(=Cc3cccc([N+](=O)[O-])c3O)c(=O)n2C1c1ccc(OC)cc1OC (stereo unspecified) returned UCH37 inh inactive.
For N=C1/C(=C\c2coc3ccccc3c2=O)C(=O)N=C2SC(c3ccncc3)=NN12 the results were CRFBP-R2 agonist 159, H9c2 protect inactive, iPSC survival up inactive, beta cell repl inactive, CRFR2-BP antag inactive and UCH37 inh inactive.
For Cc1ccsc1C(=O)OCC(=O)Nc1sccc1C(N)=O the results were CRFBP-R2 agonist inactive, H9c2 protect inactive, iPSC survival up 20, beta cell repl inactive, CRFR2-BP antag inactive and UCH37 inh inactive.
For CCOC(=O)c1cnc(-n2nc(C)cc2C)nc1NC1CCCC1 the results were CRFBP-R2 agonist inactive, H9c2 protect inactive, iPSC survival up inactive, beta cell repl inactive and CRFR2-BP antag inactive.
`CC(/C=C/c1ccc2c(c1)OCO2)=NNC(=O)c1cccc([N+](=O)[O-])c1` gave UCH37 inh inactive.
COc1cccc(/C(O)=C2/C(=O)C(=O)N(CCCN3CCOCC3)C2c2ccncc2)c1 (stereo unspecified) was read as CRFBP-R2 agonist inactive, H9c2 protect inactive, iPSC survival up inactive, beta cell repl inactive, CRFR2-BP antag inactive and UCH37 inh 20.1.
Screening Cc1ccc(S(=O)(=O)N(CCCN2CCCC2=O)Cc2cc3c(C)ccc(C)c3[nH]c2=O)cc1 returned CRFBP-R2 agonist inactive, H9c2 protect inactive, iPSC survival up inactive, beta cell repl inactive, CRFR2-BP antag inactive and UCH37 inh inactive.
Cc1ccc(NC(=O)CSC2=C(C#N)C(c3ccco3)CC(=O)N2)cc1 (stereo unspecified) was read as CRFBP-R2 agonist inactive, H9c2 protect inactive, iPSC survival up inactive, beta cell repl inactive, CRFR2-BP antag 109 and UCH37 inh inactive.
Screening Cc1nn(-c2ccccc2)c(N2CCCC2)c1C=NNc1ccc(S(N)(=O)=O)cc1[N+](=O)[O-] returned UCH37 inh inactive.
Screening CCN(C(=O)CSc1cc(-c2ccccc2)c2ccc(OC)cc2n1)C1CCS(=O)(=O)C1 (stereo unspecified) returned CRFBP-R2 agonist inactive, H9c2 protect inactive, iPSC survival up inactive, beta cell repl inactive, CRFR2-BP antag inactive and UCH37 inh inactive.
For COc1cc(/C=C2\SC(=S)N(NS(=O)(=O)c3ccc(C)cc3)C2=O)cc(OC)c1OC the results were CRFBP-R2 agonist inactive, H9c2 protect inactive, iPSC survival up inactive, beta cell repl inactive, CRFR2-BP antag 55.4 and UCH37 inh inactive.
`COc1ccc(C(C)=O)cc1CSc1nnc2c(Cl)cc(Cl)cn12` gave CRFBP-R2 agonist inactive, H9c2 protect inactive, iPSC survival up inactive, beta cell repl inactive, CRFR2-BP antag 55 and UCH37 inh inactive.
For O=C1OCCC1Sc1nc2cc(Cl)ccc2s1 (stereo unspecified) the results were CRFBP-R2 agonist inactive, H9c2 protect inactive, iPSC survival up inactive, beta cell repl inactive, CRFR2-BP antag inactive and UCH37 inh inactive.
`CCN(C[C@H]1N[C@@](Cc2ccccc2)(C(=O)OC)[C@H]2C(=O)N(C)C(=O)[C@@H]12)S(=O)(=O)c1ccc(OC)cc1` gave CRFBP-R2 agonist inactive, H9c2 protect 60, iPSC survival up inactive, beta cell repl inactive, CRFR2-BP antag inactive and UCH37 inh inactive.
`COc1cc(/C=C(/C#N)c2nc3ccccc3[nH]2)ccc1OCC(=O)Nc1ccccc1C(C)C` gave CRFBP-R2 agonist inactive, H9c2 protect 68, iPSC survival up inactive, beta cell repl inactive, CRFR2-BP antag inactive and UCH37 inh inactive.
Screening CC1(C)CC(=O)CC(=NNC(=O)COc2ccc(Cl)cc2Cl)C1 returned UCH37 inh inactive.
Screening COc1cc(C=C2C(=O)c3ccccc3C2=O)cc(OC)c1 returned CRFBP-R2 agonist inactive, H9c2 protect inactive, iPSC survival up inactive, beta cell repl inactive and CRFR2-BP antag inactive.
CCOc1ccc(N=c2scc(-c3ccc(OC)cc3)n2CCO)cc1 was read as CRFBP-R2 agonist inactive, H9c2 protect inactive, iPSC survival up inactive, beta cell repl inactive, CRFR2-BP antag 80 and UCH37 inh inactive.
